INS promoter act: TRM-6 insulin promoter activation; TRM-6 cells (human fetal islet line), insulin promoter eGFP reporter, imaging; plate-scaled: unstimulated 0, stimulated control 100; 130,000 tested, 0.81% active; AID 1296; activation, % at 2 µM;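 active means activation at 2 µM above a set limit, confirmed on inspection of the cell images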;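 further: share of cells whose green reporter signal exceeds an intensity cutoff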
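Assay system: TRM-6 insulin promoter–eGFP reporter cells / Input: 1,000 cells per well / Medium: Low-glucose (5.5 mM) medium with tamoxifen / Also added: tamoxifen inducer, 0.75 µM, in seeding medium / Timing: overnight tamoxifen, then two-day compound incubation at 37 °C / Signal: automated fluorescence imaging of paraformaldehyde-fixed, Hoechst-counterstained cells, green channel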
* marks the source's active call; other numbers are inactive results. Shown is part of a subset that was picked to be rich in hits.

SMILES | INS promoter act
CCN(CC)S(=O)(=O)c1cccc(C(=O)N2CC(O)CC2C(=O)O)c1 (stereo unspecified) | 442.9*
Cc1noc(C)c1CCC(=O)N1CCCC(CCC(=O)NCc2ccccc2F)C1 (stereo unspecified) | -8.7
Cc1ccc(N=Nc2ccc(O)c3ncccc23)cc1C | 278.6*
COc1ccc(C(C)NC(=O)Cc2ccc(Br)cc2)cc1 (stereo unspecified) | 3.6
COc1ccc(/C=C2/C(=O)N=C(N)N2C)cc1OC | 252.2*
CS(=O)(=O)c1ccc(Cl)c(NC(=O)CCc2ccccc2)c1 | 9.1
Cc1nn(C)c(C)c1CS(=O)(=O)c1ccccc1 | 0.0
Cc1cc(C(F)F)n2ncc(C(=O)N3CCCCC3)c2n1 | 246.7
Oc1c(Cl)cc(Cl)c2cccnc12 | 9.1
CC1CCN(C(=O)CSCC(=O)Nc2nc(-c3cccs3)cs2)CC1 | 0.0
O=C(NC1CCCC1)C(c1ccccc1)N(Cc1ccc2c(c1)OCO2)C(=O)Cc1cccs1 (stereo unspecified) | 246.2
CCOc1cc(N(CC)CC)ccc1/C=C(/C#N)c1nc2ccccc2[nH]1 | 233.3*
COc1ccc(-c2nc(N)n(S(=O)(=O)c3ccc(C)cc3)n2)cc1 | 8.3
Cc1occc1C(=O)NNC(=S)NCc1ccccc1 | 0.0
CCc1nnc(SCC(=O)Nc2ccccc2Cl)nc1CC | -6.7
O=C1CCCS(=O)(=O)c2ccccc21 | 123.5
COCc1cc(C)nc(Nc2ccccc2C)c1C#N | 408.1*
Cn1nc(-c2ccccc2)c2nc3ccccc3nc21 | 150.0*
CCOC(=O)c1c(-c2ccc(Cl)cc2)c(C#N)c(=O)n(N)c1N | 9.4
O=C(CSc1nnc2n(C3CCCC3)c(=O)c3ccccc3n12)N1CCCCCC1 | 121.4*
Cc1nnc(SCC(=O)Nc2ccc(Cl)cn2)s1 | 5.4
Cc1ccc(OCCOCCOc2cccc3cccnc23)c(Br)c1 | 8.3
CCOc1ccc2cc(C#N)c(SCC(=O)NC(C)CC)nc2c1 (stereo unspecified) | -6.1
Cc1ccc(N2C(=O)c3ccc(N)cc3C2=O)cc1C | 0.0
O=C1C(=O)c2ccc(-c3ccccc3)cc2-c2ccccc21 | -27.3
SMILES | INS promoter act
COc1ccc(CNC(=O)C/C(C)=N/NC(=O)C23CC4CC(CC(C4)C2)C3)cc1 | 0.0
C=CCNC(=O)c1ccccc1NC(=O)C1COc2ccccc2O1 (stereo unspecified) | 471.4*
CC(C)(C)c1ccc(-c2nnc(SCC(=O)NC3CCS(=O)(=O)C3)n2N)cc1 (stereo unspecified) | -75.0
Nn1c(SCC(=O)Nc2ccc3c(c2)OCO3)nnc1-c1ccccc1 | -5.6
CCCC(=O)Nc1ccc(C(=O)N2CCCC2)cc1 | -2.6
CCOC(=O)c1c(NC(=O)CSC(=S)N2CCOCC2)sc(C)c1C | -3.7
O=C(CS(=O)(=O)c1c[nH]c2ccccc12)N1CCCCCC1 | 9.1
COc1ccc(NC(=O)C(NC(=O)CC2NC(=O)NC2=O)c2ccccc2)cc1 (stereo unspecified) | 0.0
CCN(CC)C(=O)c1sc2c(c1C)c(=O)n(-c1ccc(C)c(C)c1)c(=O)n2CC(=O)NCC1CCCO1 (stereo unspecified) | -83.3
COc1cccc(/C=N/NC(=O)C(=O)N/N=C/c2cccc(OC)c2OC)c1OC | 0.0
O=C(Nc1nnc(-c2ccccc2Cl)o1)c1ccc(S(=O)(=O)N2CCCCCC2)cc1 | 400.0*
Cc1ccccc1CN1CCN(CC2CC3C=CC2C3)CC1 (stereo unspecified) | 4.2
NC(=O)C1CCN(C2CC(=O)N(c3ccc(F)c(Cl)c3)C2=O)CC1 (stereo unspecified) | 85.7*
O=C(Cc1cccs1)Nc1ccc(S(=O)(=O)N2CCCCC2)cc1 | 5.6
O=C(NCc1cccs1)C(=O)NCC1OCCCN1S(=O)(=O)c1ccccc1 (stereo unspecified) | 7.1
CC(C)N(C(=S)Nc1cccc(C(F)(F)F)c1)C(C)c1ccccn1 (stereo unspecified) | -7.1
Cc1ccc[n+](/C(C(=S)NCc2ccco2)=C(/[O-])c2ccccc2Cl)c1 | 286.7
CCc1ccccc1NC(=O)N1CCC(NC(=O)C(Cc2ccccc2)NC(C)=O)CC1 (stereo unspecified) | 6.7
Cc1nnc2c(-c3ccccc3)nc3ccccc3n12 | 9.1
CS(=O)(=O)c1ccc(-c2nnn(CC(N)=O)n2)cc1 | 0.0
O=C(CN1C(=O)/C(=C/c2cccc(Br)c2)SC1=S)N1CCCC1 | 121.2
CC1=NN(C(=O)c2c(Br)c(C)nn2C)C(O)(C(F)(F)F)C1 (stereo unspecified) | 0.0
CN(C)c1ccc(/C=N/NC(=O)C(=O)/C=C2\NC3(CCCC3)Cc3ccccc32)cc1 | -7.7
Cn1cccc1/C=C(/C#N)c1ccc(F)cc1 | 438.5*
Cc1ccc(-c2nc(NCc3ccco3)n(S(C)(=O)=O)n2)cc1 | -7.7
SMILES | INS promoter act
CCN(CC)c1ccc(NC(=O)/C=C\c2ccccc2Cl)cc1 | 0.0
O=C(NCc1ccco1)c1cnn2c(C(F)F)cc(-c3ccccc3)nc12 | -9.6
COc1ccc(NC(=O)c2cc3c(s2)CCC(C)C3)cc1S(=O)(=O)N1CCOCC1 (stereo unspecified) | -9.1
CCN1/C(=C/c2ccc3cc(C)ccc3[n+]2CC)Sc2cc(C)ccc21 | 614.3*
CC(=O)c1cn(CC(=O)Nc2ccc(C)cc2)c2ccccc12 | 7.2
CCOc1cc(S(=O)(=O)NCc2ccc3c(c2)OCO3)c(C)cc1C | 140.9*
CC(C)C(CCN1C(=O)CCC1=O)C1CCOC(C)(C)C1 (stereo unspecified) | -4.5
Nn1c(SCC(=O)NC(=O)Nc2ccc3c(c2)OCCO3)nnc1C1CC1 | 9.1
Nc1nc(N)nc(COc2ccccc2)n1 | -7.7
O=C(Nc1ccccc1C(=O)NCCc1ccccc1)c1ccco1 | 0.0
CCn1c(Cc2ccc(OC)cc2)nnc1SCC(=O)Nc1cccc(C(=O)OC)c1 | 442.9*
CCOc1ccc(N2C(=O)CC(N(CCc3ccc(OC)cc3)C(=O)/C=C/C(=O)O)C2=O)cc1 (stereo unspecified) | 105.6
COc1ccc(N(CC(=O)O)S(C)(=O)=O)cc1OC | 188.9
COc1ccc(C2Nc3ccccc3C(=O)N2c2ccccc2)cc1COc1ccccn1 (stereo unspecified) | 220.0*
CC1CCN(C(=O)C2CCN(S(=O)(=O)c3cnc[nH]3)CC2)CC1 | 506.3*
Cc1ccc(S(=O)(=O)NNC(=O)NC23CC4CC(CC(C4)C2)C3)cc1 | -6.7
O=C(O)Cc1ccc(-n2cccc2)cc1 | -9.1
Cn1c(=O)oc2cc(S(=O)(=O)NCCC(=O)N3CCc4ccccc4C3)ccc21 | 8.1
CCNS(=O)(=O)c1ccc(CCC(=O)NCc2ccccc2)cc1 | -7.0
Cc1cccc(N=C2NC(=O)/C(=C/c3cccs3)S2)c1 | 0.0
CCOc1ccc(N=C(NN)c2ccc3ccccc3n2)cc1 | 2.9
CN(C1CCCC1)C1CCN(C(=S)Nc2cc(F)cc(F)c2)CC1 | -6.7
CCOc1ccc(CCNC(=O)COC(=O)c2ccco2)cc1OCC | 0.0
O=C(Nc1nc2c(F)cc(F)cc2s1)c1ccccn1 | 8.3
N#Cc1cccc(NCC(=O)Nc2ccc3c(c2)OCCO3)c1 | -8.3
COc1cccc(NC(=O)Cn2c(=O)n(CC3CCCO3)c(=O)c3ccccc32)c1 (stereo unspecified) | 185.7
CCOC(=O)C1CCCN(CCC(=O)Nc2cccc(F)c2)C1 (stereo unspecified) | -9.4
